Assay results reported in ChEMBL document CHEMBL1926564, “Design, synthesis and biological activity of original pyrazolo-pyrido-diazepine, -pyrazine and -oxazine dione derivatives as novel dual Nox4/Nox1 inhibitors” (Bioorg Med Chem, 2011).

Legend:
NADPH oxidase 1 = target: T1, NADPH oxidase 1 (Homo sapiens, UniProt Q9Y5S8); test: Antagonist activity at human NOX1 expressed in CHO cell membrane coexpressing tetracylin repressor assessed as inhibition of ROS production after 20 mins by cell-free amplex red assay; type: functional
T1 sequence (Q9Y5S8 whole entry): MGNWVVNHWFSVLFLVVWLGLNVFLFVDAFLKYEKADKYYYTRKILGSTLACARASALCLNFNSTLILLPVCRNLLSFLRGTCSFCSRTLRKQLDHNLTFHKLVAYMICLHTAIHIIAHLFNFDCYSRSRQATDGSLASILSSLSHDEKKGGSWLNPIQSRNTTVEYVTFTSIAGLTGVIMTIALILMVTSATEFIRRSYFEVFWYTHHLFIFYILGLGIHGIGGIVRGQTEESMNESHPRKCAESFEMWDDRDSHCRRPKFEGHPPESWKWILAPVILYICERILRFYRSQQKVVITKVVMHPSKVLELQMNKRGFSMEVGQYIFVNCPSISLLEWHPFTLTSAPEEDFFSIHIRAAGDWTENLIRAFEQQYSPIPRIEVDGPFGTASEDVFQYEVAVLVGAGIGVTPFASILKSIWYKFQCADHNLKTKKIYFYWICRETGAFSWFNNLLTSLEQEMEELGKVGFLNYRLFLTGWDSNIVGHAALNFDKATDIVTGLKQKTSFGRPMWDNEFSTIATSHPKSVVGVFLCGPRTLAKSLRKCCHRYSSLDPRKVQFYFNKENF
Procedure, shortened: (§1)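 Membranes from tetracycline-induced (24 h) Nox-expressing cells or human PMN (Nox2), sucrose-gradient purified; or xanthine oxidase. Incubated in PBS with Amplex Red, HRP and cofactors; NADPH (Nox) or xanthine starts ROS. Compound 1 nM–100 µM, 20 min at 37 °C, plate-reader. Background without membranes or agonist. Ki by Cheng-Prusoff; mean of ≥3 experiments in triplicate.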

NADPH oxidase 4 = target: T2, NADPH oxidase 4 (Homo sapiens, UniProt Q9NPH5); test: Antagonist activity at human NOX4 expressed in CHO cell membrane coexpressing tetracylin repressor assessed as inhibition of ROS production after 20 mins by cell-free amplex red assay; type: functional; settings: in the assay text read “HEK293 cell membrane” for “CHO cell membrane”; procedure, shortened: as §1
T2 sequence (Q9NPH5 whole entry): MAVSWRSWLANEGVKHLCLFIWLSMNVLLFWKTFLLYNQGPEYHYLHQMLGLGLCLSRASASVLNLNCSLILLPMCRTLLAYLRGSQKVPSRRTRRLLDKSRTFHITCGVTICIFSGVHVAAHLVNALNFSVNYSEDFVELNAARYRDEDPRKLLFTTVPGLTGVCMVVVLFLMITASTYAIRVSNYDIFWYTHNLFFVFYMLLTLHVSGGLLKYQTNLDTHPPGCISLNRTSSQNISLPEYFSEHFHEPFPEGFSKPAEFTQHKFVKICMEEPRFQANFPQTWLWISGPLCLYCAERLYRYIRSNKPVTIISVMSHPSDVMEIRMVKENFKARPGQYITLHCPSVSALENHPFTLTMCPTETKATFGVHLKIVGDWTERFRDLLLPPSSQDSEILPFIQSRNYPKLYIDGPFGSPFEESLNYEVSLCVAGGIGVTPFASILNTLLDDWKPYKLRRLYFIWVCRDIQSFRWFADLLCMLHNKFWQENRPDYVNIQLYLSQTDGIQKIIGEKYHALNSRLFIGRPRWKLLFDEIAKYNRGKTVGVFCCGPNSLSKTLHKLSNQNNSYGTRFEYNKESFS

NADPH oxidase 5 = target: T3, NADPH oxidase 5 (Homo sapiens, UniProt Q96PH1); test: Antagonist activity at human NOX5 assessed as inhibition of ROS production after 20 mins by cell-free amplex red assay; type: functional; procedure, shortened: as §1
T3 sequence (Q96PH1 whole entry): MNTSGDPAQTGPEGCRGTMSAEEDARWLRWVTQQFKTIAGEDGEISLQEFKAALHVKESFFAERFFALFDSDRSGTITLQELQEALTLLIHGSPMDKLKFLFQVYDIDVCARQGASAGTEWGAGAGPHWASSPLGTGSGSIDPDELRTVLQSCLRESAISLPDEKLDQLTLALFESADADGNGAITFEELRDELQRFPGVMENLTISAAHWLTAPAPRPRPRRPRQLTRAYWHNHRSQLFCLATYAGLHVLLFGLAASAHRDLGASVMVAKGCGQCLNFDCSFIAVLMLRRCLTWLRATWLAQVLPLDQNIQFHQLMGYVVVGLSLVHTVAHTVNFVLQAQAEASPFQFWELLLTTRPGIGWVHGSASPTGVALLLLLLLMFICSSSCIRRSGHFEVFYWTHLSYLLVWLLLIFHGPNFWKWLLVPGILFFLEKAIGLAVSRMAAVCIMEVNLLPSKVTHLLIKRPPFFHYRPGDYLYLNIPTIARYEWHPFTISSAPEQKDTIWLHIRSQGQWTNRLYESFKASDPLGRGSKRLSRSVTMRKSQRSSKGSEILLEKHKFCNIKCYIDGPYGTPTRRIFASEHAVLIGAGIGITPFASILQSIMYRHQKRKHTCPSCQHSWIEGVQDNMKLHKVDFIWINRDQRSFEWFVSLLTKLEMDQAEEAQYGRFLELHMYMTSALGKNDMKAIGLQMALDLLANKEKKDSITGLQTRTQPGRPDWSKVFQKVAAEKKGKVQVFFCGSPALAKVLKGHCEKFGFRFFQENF

[1] = Half life in Sprague-Dawley rat at 5 mg/kg, iv; type: ADME, organism-based; set-up: dose 5 mg/kg, route intravenous; settings: in vivo
Procedure, shortened: (§2)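 Rats in two groups of three: 5 mg/kg iv in EDPW (10% EtOH, 10% DMA, 30% PG, 50% water) or 10 mg/kg oral in aqueous 0.5% CMC/0.25% Tween 20. Carotid arterial cannula blood sampled up to 24 h. Plasma levels by LC/MS/MS (LLOQ 1.00 ng/mL); noncompartmental analysis.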

[2] = Clearance in Sprague-Dawley rat at 5 mg/kg, iv; type: ADME, organism-based; set-up: dose 5 mg/kg, route intravenous; settings: in vivo; procedure, shortened: as §2
[3] = Cmax in Sprague-Dawley rat at 10 mg/kg, po; type: ADME, organism-based; set-up: dose 10 mg/kg, route oral; settings: in vivo; procedure, shortened: as §2
[4] = Tmax in Sprague-Dawley rat at 10 mg/kg, po; type: ADME, organism-based; set-up: dose 10 mg/kg, route oral; settings: in vivo; procedure, shortened: as §2
[5] = Half life in Sprague-Dawley rat at 10 mg/kg, po; type: ADME, organism-based; set-up: dose 10 mg/kg, route oral; settings: in vivo; procedure, shortened: as §2
[6] = Clearance in human liver microsomes assessed per mg of protein at 0.5 uM; type: ADME, Microsome; settings: read-out: CLH
Procedure, shortened: (§3)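 Pooled rat (male Sprague Dawley) or human (mixed-sex) liver microsomes at 0.5 mg/mL final, 0.1 M phosphate pH 7.4, compound 0.5 µM final, 0.25% DMSO, 37 °C; 1 mM NADPH starts reaction. Sampled 0–45 min, methanol quench with internal standard, LC/MS-MS; intrinsic clearance from compound loss.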

[7] = Clearance in Sprague-Dawley rat liver microsomes assessed per mg of protein at 0.5 uM; type: ADME, Microsome; settings: read-out: CLH; procedure, shortened: as §3
[8] = Apparent permeability across human Caco2 cells at 10 uM after 2 hrs; type: ADME, cell-based; settings: Caco-2
Procedure, shortened: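 Caco-2 monolayers grown 20 days, TEER >800 ohm·cm². Compound 10 µM final in HBSS pH 6.5 (1% DMSO), dosed apical (A→B) or basolateral (B→A), 2 h at 37 °C; both compartments sampled, LC–MS/MS cassette analysis with 5-point calibration.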

[9] = Fraction unbound in rat plasma containing 50% plasma protein; type: ADME, cell-free
Procedure, shortened: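 Rat plasma protein binding in 50% plasma; fraction unbound reported.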

Structure (SMILES)	Ki (NADPH oxidase 1)	Ki (NADPH oxidase 4)	Ki (NADPH oxidase 5)	half-life [1]	clearance [2]	Cmax [3]	Tmax [4]	half-life [5]	microsomal CLint at 0.5 µM [6]	microsomal CLint at 0.5 µM [7]	Papp at 2 h, 10 µM [8]	fraction unbound [9]
Cl.O=c1c2c3n(c(=O)cc2[nH]n1-c1ccccc1Cl)CCCN(Cc1ccccn1)C3	113 nM	67 nM	543 nM	5.62 h	7.67 mL/min/kg	11300 ng/mL	0.25 h	3.63 h	13.9 µL/min/mg	27.5 µL/min/mg	1.8 ×10⁻⁶ cm/s	0.026
Cl.O=c1c2c3n(c(=O)cc2[nH]n1-c1ccccc1Cl)CCCN(Cc1ccccc1)C3	101 nM	72 nM	414 nM	2.71 h	2.17 mL/min/kg	14900 ng/mL	0.33 h	2.37 h	35 µL/min/mg	64 µL/min/mg	42.2 ×10⁻⁶ cm/s	0.12
